One data set deals with T1, Histone deacetylase 8 (Homo sapiens, UniProt Q9BY41).
T1 sequence (Q9BY41 whole entry): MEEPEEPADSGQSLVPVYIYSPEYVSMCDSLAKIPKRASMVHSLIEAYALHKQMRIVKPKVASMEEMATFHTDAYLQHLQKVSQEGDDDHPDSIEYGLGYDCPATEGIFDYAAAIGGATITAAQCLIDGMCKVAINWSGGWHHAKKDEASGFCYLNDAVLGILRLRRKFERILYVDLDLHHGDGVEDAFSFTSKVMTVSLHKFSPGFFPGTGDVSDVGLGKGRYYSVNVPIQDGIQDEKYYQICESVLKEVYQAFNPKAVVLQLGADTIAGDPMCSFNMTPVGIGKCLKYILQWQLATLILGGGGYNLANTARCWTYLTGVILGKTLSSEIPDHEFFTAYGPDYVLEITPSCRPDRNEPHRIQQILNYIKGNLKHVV
The data set is described as follows: Inhibition of human recombinant HDAC8 using Fluor de Lys as substrate.

Data set [1] deals with Histone deacetylase 3/Nuclear receptor corepressor 2 (HDAC3/NCoR2) (Homo sapiens, UniProt O15379). The data set is described as follows: Inhibition of human recombinant HDAC3/NCoR2 using fluorophore-conjugated substrate Boc-L-Lys(Ac)-AMC. The class given is protein-complex assay.
The target of data set [2] is T2, Histone deacetylase (Homo sapiens) (UniProt Q13547+O15379+Q9UBN7+Q92769+Q9UQL6+Q8WUI4+Q9BY41+Q96DB2+P56524+Q9UKV0+Q969S8). The data set is described as follows: Inhibition of HDAC in retinoic acid-differentiated human SH-SY5Y cells assessed as increase in histone H4 acetylation at 1 uM after 24 hrs by Western blot analysis in presence of 100 uM LY294002. It counts as cell-based. (In general: A western blot detects proteins with antibodies after separation by electrophoresis.)

For data set [3], the target named is T2, Histone deacetylase (Homo sapiens). The data set is described as follows: Inhibition of HDAC in retinoic acid-differentiated human SH-SY5Y cells assessed as increase in histone H4 acetylation at 1 uM after 24 hrs by Western blot analysis. It counts as cell-based.
The subject of data set [4] is SH-SY5Y. The data set is described as follows: cells. It counts as functional, cell-based. To be noted: Homo sapiens, 48 h.
For data set [5], the system named is SH-SY5Y. The data set is described as follows: cells. It counts as functional, cell-based. To be noted: Homo sapiens, 24 h.
For data set [6], the system named is HeLa. The data set is described as follows: cells. It counts as functional, cell-based. To be noted: Homo sapiens, 48 h.
The test system of data set [7] is HeLa. The data set is described as follows: cells. To be noted: Homo sapiens, 72 h. It counts as functional, cell-based.
Data set [8] has as its system HepG2. The data set is described as follows: cells. It counts as functional, cell-based. To be noted: Homo sapiens, HepG2, 72 h.
The test system of data set [9] is HeLa. The data set is described as follows: cells. It counts as functional, cell-based. To be noted: Homo sapiens, 24 h.
Data set [10] relates to HepG2. The data set is described as follows: cells. The following applies: Homo sapiens, HepG2, 48 h. It counts as functional, cell-based.
Data set [11] concerns HepG2. The data set is described as follows: cells. To be noted: Homo sapiens, HepG2, 24 h. The class given is functional, cell-based.
Data set [12] concerns SH-SY5Y. The data set is described as follows: Neuroprotective activity against LY294002-induced stress in retinoic acid-differentiated human SH-SY5Y cells assessed as cell survival at 0.5 to 20 uM. It counts as functional, cell-based. The method, boiled down:
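SH-SY5Y cells pre-differentiated with retinoic acid, seeded at 2×10^4 cells/well in 1% FBS medium with 5 µM retinoic acid. After 24 h, medium changed to phenol red free 1% FBS medium with 5 µM retinoic acid plus vehicle (DMSO) or 0.5–50 µM inhibitor (final), with or without 100 µM LY294002. Viability by XTT after 24 h. Expressed as percent survival relative to vehicle, four replicates ± SD. Analysed by one-way ANOVA with Dunnett's test.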

The subject of data set [13] is SH-SY5Y. The data set is described as follows: Cytotoxicity against retinoic acid-differentiated human SH-SY5Y cells assessed as cell survival at 20 uM. The class given is cell-based. The essentials:
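SH-SY5Y cells are differentiated for 7–8 days in 1% FBS medium with 10 µM retinoic acid, then seeded at 2×10^4 cells/well in 1% FBS medium with 5 µM RA. After 24 h they go into phenol-red-free 1% FBS/RA medium with DMSO or 0.5–50 µM inhibitor, without or with 100 µM LY294002, for 24 h. Readout: XTT viability as % survival vs vehicle, four replicates ± SD, one-way ANOVA with Dunnett.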

Data set [14] concerns SH-SY5Y. The data set is described as follows: cells. The class given is functional, cell-based. The following applies: Homo sapiens, 72 h.
The target in data set [15] is Matrix metalloproteinase-14 (Homo sapiens, UniProt P50281). The data set is described as follows: Inhibition of MMP14.
The target in another data set is Stromelysin-1 (Homo sapiens, UniProt P08254). The data set is described as follows: Inhibition of MMP3.
Data set [16] deals with HepG2. The data set is described as follows: Induction of apoptosis in human HepG2 cells assessed as hyperacetylation of p53 after 24 hrs by Western blot analysis. It counts as functional, cell-based. The method, boiled down: (§1)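 HepG2 cells are seeded at 2.7×10^5 cells/well in D7 medium (DMEM, 7% FBS), refed after 24 h, and after 1 h at 37 °C treated with DMSO or 1, 5 or 10 µM inhibitor. Lysis is in ice-cold 1% CHAPSO buffer (50 mM Hepes pH 7.4), 45 min at 4 °C. Immunoblots are probed for cleaved caspase 3 Asp175, acetyl-Lys373 p53, total p53 and GAPDH, detected by chemiluminescence, with band densitometry.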

The test system of data set [17] is HepG2. The data set is described as follows: Induction of apoptosis in human HepG2 cells assessed as cleavage of caspase 3 at 1 to 10 uM after 24 hrs by Western blot analysis. It counts as functional, cell-based. The method, boiled down:
as §1

Data set [18] concerns HepG2. The data set is described as follows: Induction of apoptosis in human HepG2 cells assessed as hyperacetylation of p53 at 1 to 10 uM by Western blot analysis. It counts as functional, cell-based. The method, boiled down:
as §1

Data set [19] has as its system HepG2. The data set is described as follows: Induction of apoptosis in human HepG2 cells assessed as cleavage of caspase 3 at 1 to 10 uM after 14 hrs by Western blot analysis. It counts as functional, cell-based. The essentials: as §1

pEC50, pIC50: −log10 of the molar value. The source made the active and inactive calls. The calls are words filed in the database; no cut-off is given here.

By pIC50 is commonly meant the negative decadic logarithm of the IC50, by convention in mol/L. For orientation: pEC50 means the EC50 on a negative log10 scale, so that one unit is a factor of ten. Read a high pEC50 as a low EC50.

Sequence of Histone deacetylase 3/Nuclear receptor corepressor 2 (HDAC3/NCoR2) (O15379 whole entry): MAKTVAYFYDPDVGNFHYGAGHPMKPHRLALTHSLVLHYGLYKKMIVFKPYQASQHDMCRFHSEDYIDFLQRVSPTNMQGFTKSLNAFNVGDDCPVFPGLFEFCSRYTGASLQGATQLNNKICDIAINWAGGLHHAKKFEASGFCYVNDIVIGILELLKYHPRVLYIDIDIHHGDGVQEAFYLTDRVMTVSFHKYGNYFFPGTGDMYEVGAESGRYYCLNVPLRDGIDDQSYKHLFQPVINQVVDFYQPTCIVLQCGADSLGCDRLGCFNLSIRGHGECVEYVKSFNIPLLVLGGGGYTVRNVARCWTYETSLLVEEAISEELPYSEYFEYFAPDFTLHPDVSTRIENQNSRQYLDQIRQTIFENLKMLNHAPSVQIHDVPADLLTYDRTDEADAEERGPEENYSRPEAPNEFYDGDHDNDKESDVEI
Sequence of Histone deacetylase 3/Nuclear receptor corepressor 2 (HDAC3/NCoR2) (Q9Y618 whole entry, further chain): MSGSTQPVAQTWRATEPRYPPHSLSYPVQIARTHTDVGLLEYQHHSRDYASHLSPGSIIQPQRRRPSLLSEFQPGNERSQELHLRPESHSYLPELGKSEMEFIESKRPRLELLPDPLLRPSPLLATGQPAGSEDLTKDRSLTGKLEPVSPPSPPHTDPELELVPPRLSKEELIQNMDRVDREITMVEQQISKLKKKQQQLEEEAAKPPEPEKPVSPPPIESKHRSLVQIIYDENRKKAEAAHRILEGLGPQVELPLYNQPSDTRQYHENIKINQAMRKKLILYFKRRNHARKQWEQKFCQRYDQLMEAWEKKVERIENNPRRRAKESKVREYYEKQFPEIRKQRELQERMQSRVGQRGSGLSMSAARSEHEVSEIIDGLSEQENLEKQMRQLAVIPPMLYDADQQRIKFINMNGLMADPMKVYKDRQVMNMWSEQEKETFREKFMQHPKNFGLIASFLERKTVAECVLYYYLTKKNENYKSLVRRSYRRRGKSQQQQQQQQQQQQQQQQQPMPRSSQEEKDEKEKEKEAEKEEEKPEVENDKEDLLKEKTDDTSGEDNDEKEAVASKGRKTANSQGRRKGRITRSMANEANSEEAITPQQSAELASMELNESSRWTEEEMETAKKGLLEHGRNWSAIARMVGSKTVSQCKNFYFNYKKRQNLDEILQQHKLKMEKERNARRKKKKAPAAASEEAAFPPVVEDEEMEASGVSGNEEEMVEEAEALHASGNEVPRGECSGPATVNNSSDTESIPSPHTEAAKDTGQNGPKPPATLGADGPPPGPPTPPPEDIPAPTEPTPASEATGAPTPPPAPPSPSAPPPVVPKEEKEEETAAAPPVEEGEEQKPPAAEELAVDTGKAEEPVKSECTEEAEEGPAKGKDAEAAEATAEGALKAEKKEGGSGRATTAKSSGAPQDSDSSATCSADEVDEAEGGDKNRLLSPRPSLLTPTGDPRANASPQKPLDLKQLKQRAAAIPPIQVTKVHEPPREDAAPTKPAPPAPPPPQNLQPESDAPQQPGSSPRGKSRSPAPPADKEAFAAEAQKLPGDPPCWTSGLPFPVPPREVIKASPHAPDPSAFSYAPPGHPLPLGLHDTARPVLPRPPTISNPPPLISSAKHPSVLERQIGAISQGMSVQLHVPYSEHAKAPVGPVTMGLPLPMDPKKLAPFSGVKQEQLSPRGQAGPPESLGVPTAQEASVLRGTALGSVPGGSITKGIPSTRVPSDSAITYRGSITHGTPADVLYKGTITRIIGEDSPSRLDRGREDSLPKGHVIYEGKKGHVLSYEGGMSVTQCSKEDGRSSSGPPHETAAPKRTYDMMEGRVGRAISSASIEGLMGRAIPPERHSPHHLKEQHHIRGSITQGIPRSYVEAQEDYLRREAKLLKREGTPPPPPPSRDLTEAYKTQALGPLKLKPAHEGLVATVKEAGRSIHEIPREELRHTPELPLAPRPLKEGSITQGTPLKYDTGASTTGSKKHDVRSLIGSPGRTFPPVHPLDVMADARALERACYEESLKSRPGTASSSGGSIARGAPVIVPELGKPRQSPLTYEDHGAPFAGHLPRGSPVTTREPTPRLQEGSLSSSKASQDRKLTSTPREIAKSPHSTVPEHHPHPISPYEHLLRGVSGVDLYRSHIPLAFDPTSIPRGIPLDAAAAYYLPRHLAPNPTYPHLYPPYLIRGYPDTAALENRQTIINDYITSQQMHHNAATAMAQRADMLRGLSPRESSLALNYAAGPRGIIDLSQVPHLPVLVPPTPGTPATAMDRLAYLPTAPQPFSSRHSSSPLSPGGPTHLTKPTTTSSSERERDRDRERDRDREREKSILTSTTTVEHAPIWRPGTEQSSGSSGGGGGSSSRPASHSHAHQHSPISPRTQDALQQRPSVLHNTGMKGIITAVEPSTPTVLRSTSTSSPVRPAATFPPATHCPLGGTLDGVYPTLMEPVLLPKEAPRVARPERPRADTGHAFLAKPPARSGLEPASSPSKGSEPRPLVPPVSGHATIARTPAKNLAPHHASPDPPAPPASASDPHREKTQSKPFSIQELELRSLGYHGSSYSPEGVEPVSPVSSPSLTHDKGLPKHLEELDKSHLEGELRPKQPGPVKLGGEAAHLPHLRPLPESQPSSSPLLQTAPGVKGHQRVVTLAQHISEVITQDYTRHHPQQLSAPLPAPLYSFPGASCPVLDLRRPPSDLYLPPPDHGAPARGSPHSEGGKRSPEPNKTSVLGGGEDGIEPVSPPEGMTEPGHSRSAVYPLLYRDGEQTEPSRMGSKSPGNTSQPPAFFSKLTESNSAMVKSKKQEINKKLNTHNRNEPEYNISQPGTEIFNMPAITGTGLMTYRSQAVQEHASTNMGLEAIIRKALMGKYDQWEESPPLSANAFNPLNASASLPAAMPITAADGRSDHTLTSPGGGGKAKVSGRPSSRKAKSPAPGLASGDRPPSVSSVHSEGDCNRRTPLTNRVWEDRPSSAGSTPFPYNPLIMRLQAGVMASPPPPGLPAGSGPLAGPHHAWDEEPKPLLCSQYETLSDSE
Sequence of Stromelysin-1 (P08254 whole entry): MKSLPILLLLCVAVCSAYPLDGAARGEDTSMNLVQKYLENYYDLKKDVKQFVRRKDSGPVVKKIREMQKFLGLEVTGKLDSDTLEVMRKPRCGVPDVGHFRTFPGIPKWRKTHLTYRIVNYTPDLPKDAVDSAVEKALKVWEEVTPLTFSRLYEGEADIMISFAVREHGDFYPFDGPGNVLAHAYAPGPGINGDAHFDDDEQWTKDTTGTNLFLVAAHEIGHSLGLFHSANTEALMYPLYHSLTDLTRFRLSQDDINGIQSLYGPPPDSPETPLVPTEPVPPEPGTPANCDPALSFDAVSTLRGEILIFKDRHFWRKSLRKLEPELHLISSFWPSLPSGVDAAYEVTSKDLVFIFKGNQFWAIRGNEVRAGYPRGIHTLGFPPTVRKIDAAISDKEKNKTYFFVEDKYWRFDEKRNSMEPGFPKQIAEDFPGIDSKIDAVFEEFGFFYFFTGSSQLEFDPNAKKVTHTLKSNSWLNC

Consider `[N-]=[N+]=Nc1ccc(-c2cc(C(=O)NCCCCCCC(=O)NO)no2)cc1`, for which the pIC50 on Histone deacetylase 8 is 6.15; in data set [1], 7.14. Moreover, the inhibition entry in data set [2] and in data set [3] was “Active” each time.
For the molecule `[N-]=[N+]=NCc1cc(N=[N+]=[N-])cc(C(=O)Nc2ccc(Cn3cc(NC(=O)CCCCCCC(=O)NO)cn3)cc2)c1`, the pIC50 at Histone deacetylase 8 is 6.31; in data set [1] it was 6.36.
In the case of `O=C(CCCCCCC(=O)Nc1cnn(Cc2ccccc2)c1)NO`, the negative-log EC50 (pEC50) in the data set with SH-SY5Y [4] was 4.64; with SH-SY5Y [5], below 4.30; in the data set on HeLa [6], 4.97; in the data set on HeLa [7], 5.26; in the data set on HepG2 [8] it was 5.26; in the data set with HeLa [9], 4.33. Besides, the pEC50 in the data set on HepG2 [10] is 4.90; in the data set with HepG2 [11] it was below 4.30; in the data set on SH-SY5Y [14], 4.63. Also, the pIC50 on Histone deacetylase 8 was 7.12; in data set [1] it was 7.36. In the data set on SH-SY5Y [12], the outcome was inactive. The Activity entry in the data set on SH-SY5Y [13] is listed as “Non-toxic”.
Turning to `CC(C)(C)OC(=O)Nc1ccc(Cn2cc(NC(=O)CCCCCCC(=O)NO)cn2)cc1`, the pIC50 at Histone deacetylase 8 was 6.83; in data set [1] it was 6.72.
For the molecule `[N-]=[N+]=Nc1ccc(Cn2cc(NC(=O)CCCCCCC(=O)NO)cn2)cc1`, the pEC50 in the data set with SH-SY5Y [4] is 4.63; in the data set with SH-SY5Y [5] it was below 4.30; in the data set with HeLa [6], 5.00; with HeLa [7], 5.34; in the data set on HepG2 [8] it was 5.23; in the data set on HeLa [9], 4.42. For the same molecule, the pEC50 with HepG2 [10] was 4.90; in the data set on HepG2 [11], below 4.30; in the data set on SH-SY5Y [14], 4.64. Besides, the pIC50 on Histone deacetylase 8 is 7.55; in data set [1], 7.66. Further, in the data set with SH-SY5Y [12], the result was inactive. In the data set on SH-SY5Y [13], the Activity entry was “Non-toxic”.
As for `CNC(=O)[C@H](Cc1c[nH]c2ccccc12)NC(=O)[C@@H](CC(=O)NO)CC(C)C` [ILOMASTAT], the pIC50 is 9.39 in data set [15] and 8.12 on Stromelysin-1.
Regarding `O=C(CCCCCCC(=O)Nc1cnn(Cc2ccc([N+](=O)[O-])cc2)c1)NO`, the pIC50 is 7.09 at Histone deacetylase 8 and 7.23 in [1].
For the molecule `O=C(CCCCCCC(=O)Nc1ccccc1)NO`, the outcome in the data set on HepG2 [16] and in the data set with HepG2 [18] was inactive. The outcome in the data set on HepG2 [17] and in the data set with HepG2 [19] was Active.
Regarding `[N-]=[N+]=NCc1cc(COc2ccc(NC(=O)CCCCCCC(=O)NO)cc2)cc(N=[N+]=[N-])c1`, the pIC50 in data set [1] is 5.83.

Values taken from ChEMBL document CHEMBL1914352, “Design, synthesis, docking, and biological evaluation of novel diazide-containing isoxazole- and pyrazole-based histone deacetylase probes” (J Med Chem, 2011).
